Test results reported in ChEMBL document CHEMBL3085673, “The design of a novel series of muscarinic receptor antagonists leading to AZD8683, a potential inhaled treatment for COPD” (Bioorg Med Chem Lett, 2013).
pIC50: −log10 of the molar value.

Key:
[1] = target: Muscarinic acetylcholine receptor M3 (Homo sapiens, UniProt P20309); assay: Displacement of [3H]NMS from recombinant human M3 receptor expressed in CHO-K1 cells after 16 hrs by SPA method; type: cell-based
Summary of the method: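 Nonspecific binding defined with atropine 1 µM; eight total-binding replicates per plate. Incubated at room temperature at least 16 h to equilibrium before counting; n ≥ 2.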

[2] = Therapeutic index, ratio of ED80 for methacholine-induced bronchoconstriction in Dunkin-Hartley guinea pig to EC50 for reduction of pilocarpine-induced salivation in guinea pig; type: organism-based, Cavia porcellus; details: in vivo, read-out: TI
[3] = Half life in guinea pig lung administered via intratracheal instillation at 1 ug/kg by HPLC-MS analysis; type: ADME, tissue-based, Cavia porcellus; details: inhaled or intranasal, 0.001 mg/kg
Summary of the method: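 Halothane-anaesthetised guinea pigs given 1 μg/kg by intratracheal instillation. Lungs collected at 0.25-24 h after barbiturate overdose, homogenised in phosphate buffer and added to ice-cold methanol. Supernatant analysed by mass spectrometry/HPLC.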

[4] = tested on: Cavia porcellus; assay: Inhibition of methacholine-induced bronchoconstriction in Dunkin-Hartley guinea pig administered via intratracheal/intranasal after 2 to 4 hrs relative to control; type: functional; details: inhaled or nasal
Summary of the method: (§1)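 Dunkin-Hartley guinea pigs dosed in 0.9% saline by intratracheal or intranasal microsprayer under halothane. At 2, 4, 24 or 48 h, animals were terminally anaesthetised with pentobarbitone and ventilated at 60 breaths/min, 2 mL tidal volume. Peak respiratory resistance measured after IV methacholine 10 μg/kg. Percent inhibition calculated against a time-matched vehicle group. For duration, dosing was at the ED80 dose, measured or predicted from trachea potency.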

[5] = tested on: Cavia porcellus; assay: Inhibition of methacholine-induced bronchoconstriction in Dunkin-Hartley guinea pig administered via intratracheal/intranasal after 48 hrs relative to control; type: functional; summary of the method: as §1
[6] = Intrinsic clearance in human liver microsomes; type: ADME; details: read-out: CLH
[7] = tested on: Cavia porcellus; assay: Toxicity in guinea pig assessed as reduction of pilocarpine-induced salivation administered via intranasal administered for 4 hrs followed by pilocarpine challenge measured every 5 mins for 15 mins; type: organism-based
Summary of the method: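 Compound or vehicle given intranasally under halothane. At 4 h, animals were anaesthetised with urethane and the mouth dried with gauze for 5 min. Baseline saliva taken on a pre-weighed pad over 5 min. Pilocarpine 0.6 mg/kg given subcutaneously, then pads replaced every 5 min for 15 min and saliva quantified by pad weight gain.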

[8] = target: Muscarinic acetylcholine receptor M3 (Cavia porcellus, UniProt Q8VH26); assay: Antagonist activity at M3 receptor in Dunkin-Hartley guinea pig trachea assessed as inhibition of methacholine-induced airway smooth muscle contraction after 1 to 4 hrs; details: read-out: pA2 (converted)
Summary of the method: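 Isolated guinea pig tracheal rings equilibrated 1 h, re-tensioned to 1 g, primed with methacholine, then a cumulative methacholine curve (3 × 10^-9 to 3 × 10^-5 M). Vehicle or compound equilibrated 1 or 4 h before a second curve (3 × 10^-9 to 1 × 10^-3 M final). Isometric force as % of curve-1 maximum. pA2 calculated from vehicle and test A50 values; n = 2.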

[9] = Plasma protein binding in human; type: ADME, cell-free; details: read-out: PPB (converted)
[10] = tested on: Cavia porcellus; assay: Inhibition of methacholine-induced bronchoconstriction in Dunkin-Hartley guinea pig administered via intratracheal/intranasal after 24 hrs relative to control; type: functional; summary of the method: as §1

Muscarinic acetylcholine receptor M3 (Cavia porcellus, UniProt Q8VH26), sequence (Q8VH26 whole entry): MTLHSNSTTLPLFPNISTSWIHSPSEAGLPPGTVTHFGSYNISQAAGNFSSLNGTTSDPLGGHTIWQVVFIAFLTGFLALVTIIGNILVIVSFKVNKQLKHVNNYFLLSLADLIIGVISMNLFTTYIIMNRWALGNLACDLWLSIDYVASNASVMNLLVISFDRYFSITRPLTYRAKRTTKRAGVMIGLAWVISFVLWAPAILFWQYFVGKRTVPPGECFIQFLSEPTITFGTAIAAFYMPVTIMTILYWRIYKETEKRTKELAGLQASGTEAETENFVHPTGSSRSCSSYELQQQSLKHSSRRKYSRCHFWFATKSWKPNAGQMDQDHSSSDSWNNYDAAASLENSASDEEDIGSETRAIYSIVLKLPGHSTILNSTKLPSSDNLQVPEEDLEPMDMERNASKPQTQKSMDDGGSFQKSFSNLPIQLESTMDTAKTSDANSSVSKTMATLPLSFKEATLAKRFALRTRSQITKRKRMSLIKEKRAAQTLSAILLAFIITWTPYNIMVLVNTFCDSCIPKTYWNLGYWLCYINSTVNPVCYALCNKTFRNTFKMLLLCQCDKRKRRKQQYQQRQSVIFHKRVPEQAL
Muscarinic acetylcholine receptor M3 (Homo sapiens, UniProt P20309), sequence (P20309 whole entry): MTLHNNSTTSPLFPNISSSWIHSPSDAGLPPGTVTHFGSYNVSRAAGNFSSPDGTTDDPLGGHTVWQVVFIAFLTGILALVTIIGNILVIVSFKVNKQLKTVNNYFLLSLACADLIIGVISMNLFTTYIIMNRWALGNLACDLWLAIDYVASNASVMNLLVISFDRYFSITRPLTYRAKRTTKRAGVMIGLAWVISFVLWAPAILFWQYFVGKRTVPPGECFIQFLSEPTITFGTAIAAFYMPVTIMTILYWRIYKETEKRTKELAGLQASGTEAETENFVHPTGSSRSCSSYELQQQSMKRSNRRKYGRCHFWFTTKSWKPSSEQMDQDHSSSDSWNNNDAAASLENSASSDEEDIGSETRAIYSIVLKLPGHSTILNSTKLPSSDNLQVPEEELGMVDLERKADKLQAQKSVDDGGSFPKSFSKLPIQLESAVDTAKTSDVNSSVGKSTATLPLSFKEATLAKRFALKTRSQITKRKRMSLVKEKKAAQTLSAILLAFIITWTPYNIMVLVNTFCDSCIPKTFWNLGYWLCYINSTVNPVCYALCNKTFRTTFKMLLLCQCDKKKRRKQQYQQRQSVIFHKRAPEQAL

Work on `O=C(C[N+]12CCC(CC1)[C@@H](OC(=O)C1(C3=CC=CC3)CCCCCC1)C2)Nc1ccccn1` yielded a pIC50 [1] of 9.80, a selectivity ratio [2] of no less than 10 and a half-life [3] of 25.6 h. For the same molecule, the ED80 [4] was 1 µg/kg, the “inhibition (INH)” value [5] was 84% and the microsomal CLint [6] was 55 µL/min/mg. It also gave an EC50 [7] greater than 30 µg/kg, a Kb [8] of 0.398 nM and a fraction unbound [9] of 0.04.
`Cc1cc(NC(=O)C[N+]23CCC(CC2)[C@@H](OC(=O)C2(C4=CC=CC4)CCCCCC2)C3)no1` showed a pIC50 [1] of 9.80, a selectivity ratio [2] of no less than 10 and a half-life [3] of 26.6 h. The “inhibition (INH)” value [10] was 56%, the ED80 [4] was 3 µg/kg and the microsomal CLint [6] was 26 µL/min/mg. It also gave an EC50 [7] greater than 30 µg/kg, a Kb [8] of 0.251 nM and a fraction unbound [9] of 0.03.
`O=C(C[N+]12CCC(CC1)[C@@H](OC(=O)C1(C3=CC=CC3)CCCCCC1)C2)Nc1cccnn1` gave a pIC50 [1] of 9.80, a half-life [3] of 42.4 h and a microsomal CLint [6] of 70 µL/min/mg. It also gave an EC50 [7] greater than 10 µg/kg, a Kb [8] of 0.0794 nM and a fraction unbound [9] of 0.1.
For `O=C(O[C@H]1C[N+]2(Cc3cc(-c4ccccc4)on3)CCC1CC2)C1(C2=CC=CC2)CCCCCC1`, the pIC50 [1] was 10.10, the half-life [3] was 12.1 h and the microsomal CLint [6] was 79 µL/min/mg. For the same molecule, the Kb [8] was 3.16 nM and the fraction unbound [9] was 0.005.
In the case of `O=C(O[C@H]1C[N+]2(CCCc3nc4ccccc4o3)CCC1CC2)C1(C2=CC=CC2)CCCCCC1`, the half-life [3] was 9.3 h and the fraction unbound [9] was 0.04.
`O=C(O[C@H]1C[N+]2(Cc3nc(-c4ccccc4)no3)CCC1CC2)C1(C2=CC=CC2)CCCCCC1` showed a pIC50 [1] of 9.80, a half-life [3] of 17 h and an ED80 [4] of 3 µg/kg. For the same molecule, the “inhibition (INH)” value [5] was 0%, the microsomal CLint [6] was 102 µL/min/mg and the Kb [8] was 0.398 nM. It also gave a fraction unbound [9] of 0.01.
With `O=C(C[N+]12CCC(CC1)[C@@H](OC(=O)C1(C3=CC=CC3)CCCCCC1)C2)Nc1cnccn1` the pIC50 [1] was greater than 9.90, the selectivity ratio [2] was no less than 10 and the half-life [3] was 23 h. For the same molecule, the “inhibition (INH)” value [10] was 88%, the ED80 [4] was 1 µg/kg and the “inhibition (INH)” value [5] was 73%. For the same molecule, the microsomal CLint [6] was 43 µL/min/mg, the EC50 [7] was greater than 10 µg/kg and the Kb [8] was 0.126 nM. It also gave a fraction unbound [9] of 0.075.
For `O=C(O[C@H]1C[N+]2(CCCc3ccncc3)CCC1CC2)C1(C2=CC=CC2)CCCCCC1`, the pIC50 [1] was greater than 10.40, the half-life [3] was 19 h and the “inhibition (INH)” value [10] was 0%. The ED80 [4] was 1 µg/kg, the microsomal CLint [6] was 57 µL/min/mg and the Kb [8] was 0.126 nM. For the same molecule, the fraction unbound [9] was 0.12.
`Cc1ccc(CCC[N+]23CCC(CC2)[C@@H](OC(=O)C2(C4=CC=CC4)CCCCCC2)C3)cn1` gave a pIC50 [1] of 9.80, a half-life [3] of 19.2 h and a microsomal CLint [6] of 77 µL/min/mg. The fraction unbound [9] was 0.05.
For `C[N+]1(C)[C@@H]2C[C@@H](OC(=O)C(O)(c3cccs3)c3cccs3)C[C@H]1[C@@H]1O[C@@H]12.O.[Br-]` [TIOTROPIUM BROMIDE], the “inhibition (INH)” value [10] was greater than 80%, the ED80 [4] was 0.3 µg/kg and the “inhibition (INH)” value [5] was 69%. For the same molecule, the EC50 [7] was less than 0.3 µg/kg.
For `Cc1cc(CCC[N+]23CCC(CC2)[C@@H](OC(=O)C2(C4=CC=CC4)CCCCCC2)C3)ccn1`, the pIC50 [1] was greater than 10.50, the half-life [3] was 43.7 h and the “inhibition (INH)” value [10] was 0%. The ED80 [4] was 1 µg/kg, the microsomal CLint [6] was 135 µL/min/mg and the Kb [8] was 0.158 nM. The fraction unbound [9] was 0.03.
Work on `NC(=O)C[N+]12CCC(CC1)[C@@H](OC(=O)C1(C3=CC=CC3)CCCCCC1)C2` yielded a pIC50 [1] of 9.70, a half-life [3] of 11.4 h and a microsomal CLint [6] of 19 µL/min/mg. The Kb [8] was 0.0794 nM and the fraction unbound [9] was 0.18.
For `O=C(O[C@H]1C[N+]2(CCCOc3ccccc3)CCC1CC2)C1(C2=CC=CC2)CCCCCC1`, the pIC50 [1] was 10.20, the half-life [3] was 10.2 h and the “inhibition (INH)” value [10] was 31%. The ED80 [4] was 3 µg/kg, the microsomal CLint [6] was 75 µL/min/mg and the Kb [8] was 0.794 nM. The fraction unbound [9] was 0.085.
Molecule `O=C(O[C@H]1C[N+]2(Cc3nc4ccccc4o3)CCC1CC2)C1(C2=CC=CC2)CCCCCC1` has a pIC50 [1] of 10.00, a half-life [3] of 13 h and a microsomal CLint [6] of 78 µL/min/mg. It also gave an EC50 [7] greater than 10 µg/kg, a Kb [8] of 0.158 nM and a fraction unbound [9] of 0.023.
With `O=C(O[C@H]1C[N+]2(Cc3cc(-c4ccccc4)no3)CCC1CC2)C1(C2=CC=CC2)CCCCCC1` the pIC50 [1] was 9.60, the half-life [3] was 16.5 h and the ED80 [4] was 3 µg/kg. The “inhibition (INH)” value [5] was 0%, the microsomal CLint [6] was 63 µL/min/mg and the EC50 [7] was greater than 30 µg/kg. For the same molecule, the Kb [8] was 0.316 nM and the fraction unbound [9] was 0.01.
Work on `O=C(O[C@H]1C[N+]2(CCCc3ccncc3)CCC1CC2)C1(c2cccs2)CCCCCC1` yielded a pIC50 [1] of 10.30, a microsomal CLint [6] of 55 µL/min/mg and a Kb [8] of 0.1 nM. For the same molecule, the fraction unbound [9] was 0.06.
With `O=C(C[N+]12CCC(CC1)[C@@H](OC(=O)C1(C3=CC=CC3)CCCCCC1)C2)Nc1ccon1` the pIC50 [1] was greater than 10.20, the half-life [3] was 19 h and the “inhibition (INH)” value [10] was 0%. For the same molecule, the ED80 [4] was 1 µg/kg, the microsomal CLint [6] was 150 µL/min/mg and the EC50 [7] was greater than 10 µg/kg. It also gave a Kb [8] of 0.02 nM and a fraction unbound [9] of 0.18.
`O=C(C[N+]12CCC(CC1)[C@@H](OC(=O)C1(C3=CC=CC3)CCCCCC1)C2)Nc1cccc(F)c1` showed a pIC50 [1] of 9.90, a microsomal CLint [6] of 17 µL/min/mg and a Kb [8] of 3.16 nM. The fraction unbound [9] was 0.003.
Work on `O=C(C[N+]12CCC(CC1)[C@@H](OC(=O)C1(C3=CC=CC3)CCCCCC1)C2)Nc1ccc(Cl)nn1` yielded a pIC50 [1] of 9.70, a selectivity ratio [2] of no less than 10 and a half-life [3] of 56.7 h. The “inhibition (INH)” value [10] was 89%, the ED80 [4] was 3 µg/kg and the EC50 [7] was greater than 30 µg/kg. For the same molecule, the Kb [8] was 0.2 nM and the fraction unbound [9] was 0.04.
Work on `O=C(O[C@H]1C[N+]2(Cc3nnc(-c4ccccc4)o3)CCC1CC2)C1(C2=CC=CC2)CCCCCC1` yielded a pIC50 [1] of 9.50, a half-life [3] of 22 h and an ED80 [4] of 3 µg/kg. The “inhibition (INH)” value [5] was 0%, the microsomal CLint [6] was 97 µL/min/mg and the EC50 [7] was greater than 30 µg/kg. For the same molecule, the Kb [8] was 0.2 nM and the fraction unbound [9] was 0.035.
